Shown are actives, neighbours in structure and some others; about 5.1% of the full set was active somewhere.
APP 5'UTR act: activators of APP 5'UTR luciferase reporter, primary screen, SH-SY5Y cells. SH-SY5Y APP 5'UTR luciferase reporter, luminescence; zero percent = DMSO vehicle wells. activation, % at 2 µM. hit rate 1% among 190,000. AID 1276, 2008;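 active = activation above a set limit, based on mean plus 3 SD of controls, cut at about 140% in these data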
STAT3 act: IL-6 driven STAT3 reporter potentiators, primary screen, U3A cells, luciferase, luminescence, MLSCN library; hit rate 0.91% among 190,000; AID 871, 2007; activation (% of control), % at 5.6 µM; IL-6 STAT3-luciferase reporter; 100% = signal with IL-6 EC80 alone;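 active = activation above the screen-wide mean of compound activation plus 3 SD, cut at about 130% in these data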
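Test system: STAT3-luciferase reporter U3A cells; Detection: reporter luminescence signal; Times: 1 h compound pre-exposure, 6 h IL-6 stimulation, 37 °C; Benchmarks: IL-6-only high control; Also added: IL-6 stimulus at 33 ng/mL final.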
STAT3 inh: IL-6 driven STAT3 reporter inhibitors, primary screen, U3A cells, luciferase, luminescence, MLSCN library; IL-6 STAT3-luciferase reporter; host cell line lacks STAT1; inhibition, % at 5.5 µM; hit rate 0.89% among 190,000; AID 862, 2007;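 active = inhibition above the mean inhibition across all screened compounds plus 3 SD, cut at about 44% in these data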
STAT1 act: STAT1 signaling activators, primary screen, cell-based, HTS, luciferase reporter | NIH 3T3 STAT1-luciferase reporter, IFN-gamma, luminescence; 100% = IFN-gamma alone, no compound | activation (% of control), % at 5.5 µM | hit rate 2.6% among 200,000;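 active = activation above the screen-wide mean activation plus 3 SD, cut at about 130% in these data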
STAT1 blocker: STAT1 signaling inhibitors, primary screen, cell-based, HTS, luciferase reporter. NIH 3T3 STAT1-luciferase reporter, IFN-gamma, luminescence. inhibition, % at 5.5 µM. hit rate 0.35% among 200,000;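 active = inhibition above a set limit, the mean inhibition across all tested compounds plus 3 SD, cut at about 34% in these data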
NF-kB neuron act: activators of NF-kB expression in neurons, primary screen, cell-based, HTS | fold change at 12.5 µM | human neuronal cells, NF-kB reporter expression; active compounds read high | hit rate 1.6% among 190,000; in the data active = fold change above about 3.3
A number is an active result; – = inactive; · = no result given.

SMILES | APP 5'UTR act | STAT3 act | STAT3 inh | STAT1 act | STAT1 blocker | NF-kB neuron act
CCN1C(=C(C#N)C#N)C=Cc2cc(C)ccc21 | – | – | – | – | – | –
O=C(Nc1cnc2ccccn2c1=O)c1ccc(Cl)cc1Cl | 153 | – | 70 | – | 41 | –
Cc1cc(C)n2ncc(C(=O)NCc3ccc(Cl)cc3)c2n1 | – | – | – | – | – | –
CN(C)c1ccc(/C=N/n2c(COc3ccccc3)n[nH]c2=S)cc1 | – | – | – | – | – | –
CC1CCN(C(=O)c2ccc(COc3ccccc3Cl)o2)CC1 | – | – | – | – | – | –
COC(=O)c1ccccc1NC(=O)C1CC(c2ccccc2O)=NO1 (centres undefined) | – | – | – | – | – | –
Cc1ccc(-c2nc3cccnc3s2)cc1NS(C)(=O)=O | – | · | · | 139 | – | –
Cc1cc(C(=O)OCC(=O)Nc2sc3c(c2C#N)CCC(C)C3)c2ccccc2n1 (centres undefined) | – | – | – | – | – | –
CCCSc1ccc2nc(-c3ccccc3)cn2c1 | – | – | 103.0 | – | 78.6 | –
Cc1cc(/C=C\c2ccccc2)nc2ccccc12 | – | – | – | 143 | – | –
Cn1c(-c2ccccc2)cnc1SCc1nc2ccccc2c(=O)[nH]1 | 142 | – | – | 134 | – | –
CCOc1cccc2c1OC1(C)CC2NC(=O)N1c1cccc(Cl)c1 (centres undefined) | – | – | – | – | – | –
O=C(CSc1nc2ccccc2n1S(=O)(=O)c1cccc([N+](=O)[O-])c1)NCCc1ccccc1 | – | – | – | – | – | –
COc1ccc2cc(/C(C)=N/NC(=O)C3CC3)ccc2c1 | – | – | – | 147 | – | –
O=C(N/N=C/c1ccc(F)c(F)c1)c1cc2c(s1)-c1ccccc1CC2 | – | – | – | – | – | –
Cc1cccc(NC(=S)N(c2ccccc2)C(C)C)c1C | – | – | – | – | – | –
COc1ccc(C(=O)Nc2cccc(OC)c2)cc1 | – | – | – | – | – | 5.8
CCS(=O)(=O)Nc1cccc(-c2nc3cccnc3s2)c1C | – | – | – | – | – | –
COc1ccc2oc(=O)c(C(=O)Nc3cccc(C)c3)cc2c1 | – | – | – | 138 | – | –
Cc1cc(=O)n2[nH]c(-c3ccc(C(C)(C)C)cc3)cc2n1 | – | – | – | – | – | 5.08
O=C(O)c1cc(N/N=C/C(Cl)=C/c2ccccc2)ccc1Cl | – | – | 51 | – | 59 | –
O=C(NCc1ccccc1)c1cnc(-c2ccccn2)nc1C(F)(F)F | – | – | – | – | – | –
O=C(O)c1cc(N/N=C/c2cccs2)ccc1Cl | 152 | – | – | – | – | –
c1ccc2c(c1)CCN(c1nc3cc4c(cc3s1)OCCO4)C2 | 148 | – | 88 | – | 37 | –
COc1ccc(CC(=O)NNC(=S)Nc2ccccc2)cc1Cl | – | – | – | – | – | –
SMILES | APP 5'UTR act | STAT3 act | STAT3 inh | STAT1 act | STAT1 blocker | NF-kB neuron act
CN1C(=O)/C(=C/C=C2\SCCN2C)N(C)C1=S | – | – | – | 132 | – | 5.3
COCCCN=C1NN=C(c2cc(C)n(-c3ccccc3F)c2C)CS1 | 186.8 | – | 51.5 | – | 44.8 | –
O=C(CNc1ccccc1)N/N=C/c1c[nH]c2ccccc12 | – | – | – | – | – | –
Cc1cnc(NC(=O)c2ccco2)s1 | – | – | – | 139 | – | –
Cc1ccc2[nH]c(SCC(=O)N3CCOCC3)nc2c1C | – | – | – | – | – | –
O=C(Oc1ccc(/C=N/O)cc1)c1ccccc1Cl | – | – | – | 142 | – | –
CSc1ccc(Cl)c(C(=O)NC2CCCC2)c1 | – | – | – | – | – | –
O=C(CCC(=O)c1ccccc1)Nc1cccnc1 | – | – | – | – | – | –
